ChEMBL document CHEMBL4665823, “Assessing the Perturbing Effects of Drugs on Lipid Bilayers Using Gramicidin Channel-Based In Silico and In Vitro Assays” (J Med Chem, 2020)
Active and inactive are the calls of the source. The rule behind the calls is not given here.

Experiments:
[1] = system: Lipid bilayer; experiment: Induction of membrane perturbation in DC22:1PC LUV bilayer assessed as change in deltaG for pure gramicidin monomer to dimer by fluorescence quenching assay (reference value: 0 kcal/mol)
[2] = system: Lipid bilayer; experiment: Induction of membrane perturbation in DC22:1PC LUV bilayer assessed as fluorescence quench rate by measuring increase in R(drug)/R(control) ratio at gD:lipid molar ratio of > 1:400 in presence of 10 mol % cholesterol by fluorescence quenching assay
How it was run: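 Cholesterol added at 10 mol % before LUV formation; DC22:1PC vesicles made with gD:lipid molar ratios between 1:200 and 1:2000, ANTS-loaded. Tl+ influx was followed by stopped-flow fluorescence quench at 25 °C (ex 352 nm, em >450 nm), and traces were fitted to a stretched exponential.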

[3] = system: Lipid bilayer; experiment: Induction of membrane perturbation in DC22:1PC LUV bilayer assessed as effect on potential of mean force by measuring increase in deltaG for gramicidin mixture monomer to dimer and pure gramicidin-bilayer by fluorescence quenching assay
How it was run: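 ΔΔG(monomer↔dimer) was derived from Tl+/ANTS quench-rate ratios in DC22:1PC LUVs at 1:2000 gramicidin:lipid. Ratios were adjusted for estimated bilayer drug mole fraction and extrapolated linearly to a drug:lipid ratio of 0.084, matching the coarse-grained simulations. Stopped-flow was run at 25 °C.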

[4] = system: Lipid bilayer; experiment: Induction of membrane perturbation in DC20:1PC LUV bilayer assessed as fluorescence quench rate by measuring gramicidin mixture monomer to dimer equilibrium at 300 uM by fluorescence quenching assay
[5] = system: Lipid bilayer; experiment: Induction of membrane perturbation in DC22:1PC LUV bilayer assessed as fluorescence quench rate by measuring increase in R(drug)/R(control) ratio by fluorescence quenching assay
How it was run: (§1)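 ANTS-loaded (25 mM) DC22:1PC LUVs with gD at gramicidin:lipid 1:2000, rehydrated to 10 mM lipid, 3 h equilibration, 1 min sonication. Drug-exposed vesicles were incubated ≥10 min at 25 °C in the dark, then mixed by stopped-flow with Tl+ quench buffer (50 mM TlNO3, pH 7). Fluorescence (ex 352, em >450 nm) was fitted to a stretched exponential; rate given relative to drug-free control.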

[6] = system: Lipid bilayer; experiment: Induction of membrane perturbation in DC22:1PC LUV bilayer assessed as change in deltaG for gramicidin mixture monomer to dimer by fluorescence quenching assay (reference value: 0 kcal/mol)
[7] = system: Lipid bilayer; experiment: Induction of membrane perturbation in DC22:1PC LUV bilayer assessed as effect on potential of mean force by measuring reduction in deltaG for gramicidin mixture monomer to dimer and pure gramicidin-bilayer by fluorescence quenching assay
[8] = system: Lipid bilayer; experiment: Induction of membrane perturbation in DC22:1PC LUV bilayer assessed as fluorescence quench rate by measuring gramicidin mixture monomer to dimer equilibrium at 300 uM by fluorescence quenching assay; how it was run: as §1
[9] = system: Lipid bilayer; experiment: Induction of membrane perturbation in DC18:1PC LUV bilayer assessed as fluorescence quench rate by measuring gramicidin mixture monomer to dimer equilibrium at 300 uM by fluorescence quenching assay
How it was run: (§2)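 DC18:1PC LUVs (gramicidin mixture gD:lipid 1:40,000) loaded with 25 mM ANTS at 10 mM lipid, equilibrated 3 h at room temperature, sonicated 1 min, about 130 nm diameter. Drug added; samples held ≥10 min at 25 °C in the dark, then stopped-flow mixed with 50 mM TlNO3/94 mM NaNO3/10 mM HEPES, pH 7. Ex 352 nm, em >450 nm; quench rate from stretched-exponential fit.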

[10] = system: Lipid bilayer; experiment: Induction of membrane perturbation in DC22:1PC LUV bilayer assessed as fluorescence quench rate by measuring gramicidin mixture monomer to dimer equilibrium at 30000 uM by fluorescence quenching assay
[11] = system: Lipid bilayer; experiment: Induction of membrane perturbation in DC22:1PC LUV bilayer assessed as fluorescence quench rate by measuring reduction in R(drug)/R(control) ratio by fluorescence quenching assay
[12] = system: Lipid bilayer; experiment: Induction of membrane perturbation in DC18:1PC LUV bilayer assessed as fluorescence quench rate by measuring gramicidin mixture monomer to dimer equilibrium at 30000 uM by fluorescence quenching assay
[13] = system: Lipid bilayer; experiment: Induction of membrane perturbation in DC20:1PC LUV bilayer assessed as fluorescence quench rate by measuring gramicidin mixture monomer to dimer equilibrium at 30000 uM by fluorescence quenching assay
[14] = system: Lipid bilayer; experiment: Induction of membrane perturbation in DC18:1PC LUV bilayer assessed as fluorescence quench rate by measuring gramicidin mixture monomer to dimer equilibrium at 100 uM by fluorescence quenching assay
[15] = system: Lipid bilayer; experiment: Induction of membrane perturbation in DC18:1PC LUV bilayer assessed as effect on potential of mean force by measuring reduction in deltaG for gramicidin mixture monomer to dimer and pure gramicidin-bilayer by fluorescence quenching assay
[16] = system: Lipid bilayer; experiment: Induction of membrane perturbation in DC22:1PC LUV bilayer assessed as fluorescence quench rate by measuring gramicidin mixture monomer to dimer equilibrium at 100 uM by fluorescence quenching assay
[17] = system: Lipid bilayer; experiment: Induction of membrane perturbation in DC20:1PC LUV bilayer assessed as fluorescence quench rate by measuring gramicidin mixture monomer to dimer equilibrium at 100 uM by fluorescence quenching assay
[18] = system: Lipid bilayer; experiment: Induction of membrane perturbation in DC22:1PC LUV bilayer assessed as fluorescence quench rate by measuring gramicidin mixture monomer to dimer equilibrium at 30 uM by fluorescence quenching assay; how it was run: as §1
[19] = system: Lipid bilayer; experiment: Induction of membrane perturbation in DC18:1PC LUV bilayer assessed as fluorescence quench rate by measuring gramicidin mixture monomer to dimer equilibrium at 30 uM by fluorescence quenching assay; how it was run: as §2
[20] = system: Lipid bilayer; experiment: Induction of membrane perturbation in DC20:1PC LUV bilayer assessed as fluorescence quench rate by measuring gramicidin mixture monomer to dimer equilibrium at 30 uM by fluorescence quenching assay
[21] = system: Lipid bilayer; experiment: Induction of membrane perturbation in DC20:1PC LUV bilayer assessed as fluorescence quench rate by measuring gramicidin mixture monomer to dimer equilibrium at 10 uM by fluorescence quenching assay
[22] = system: Lipid bilayer; experiment: Induction of membrane perturbation in DC18:1PC LUV bilayer assessed as fluorescence quench rate by measuring gramicidin mixture monomer to dimer equilibrium at 10 uM by fluorescence quenching assay; how it was run: as §2
[23] = system: Lipid bilayer; experiment: Induction of membrane perturbation in DC22:1PC LUV bilayer assessed as fluorescence quench rate by measuring gramicidin mixture monomer to dimer equilibrium at 10 uM by fluorescence quenching assay; how it was run: as §1
[24] = system: Lipid bilayer; experiment: Induction of membrane perturbation in DC20:1PC LUV bilayer assessed as fluorescence quench rate by measuring gramicidin mixture monomer to dimer equilibrium at 1800 uM by fluorescence quenching assay
[25] = system: Lipid bilayer; experiment: Induction of membrane perturbation in DC22:1PC LUV bilayer assessed as fluorescence quench rate by measuring gramicidin mixture monomer to dimer equilibrium at 1800 uM by fluorescence quenching assay; how it was run: as §1
[26] = system: Lipid bilayer; experiment: Induction of membrane perturbation in DC18:1PC LUV bilayer assessed as fluorescence quench rate by measuring gramicidin mixture monomer to dimer equilibrium at 1800 uM by fluorescence quenching assay; how it was run: as §2

Compound | deltaG [1] | Activity [5] | deltaG [6] | Activity [7] | further results
CC(C)CCC[C@@H](C)[C@H]1CC[C@H]2[C@@H]3CC=C4C[C@@H](O)CC[C@]4(C)[C@H]3CC[C@]12C | 2.5 kcal/mol | – | – | – | Activity [2]: Active; Activity [3]: Active
CCCCCCCCCCCCOP(=O)([O-])OCC[N+](C)(C)C | -0.5 kcal/mol | Dose-dependent effect | -0.5 kcal/mol | Active | Activity [4]: inactive; Activity [8]: Active; Activity [9]: inactive
C1CCCCC1 | 0 kcal/mol | – | 0 kcal/mol | – | Activity [10]: Active; Activity [11]: Dose-dependent effect; Activity [12]: inactive; Activity [13]: inactive; Activity [3]: Active
COc1cc(CNC(=O)CCCC/C=C/C(C)C)ccc1O | -0.5 kcal/mol | – | -0.6 kcal/mol | Active | Activity [14]: inactive; Activity [15]: Active; Activity [16]: Active; Activity [17]: inactive
CC(C)(C)CC(C)(C)c1ccc(OCCOCCOCCOCCOCCOCCOCCOCCOCCOCCO)cc1 | -1.5 kcal/mol | Dose-dependent effect | -1.6 kcal/mol | Active | Activity [18]: Active; Activity [19]: inactive; Activity [20]: inactive
CCCCCCCCCCCCOCCOCCOCCOCCOCCOCCO | -1.4 kcal/mol | Dose-dependent effect | -1.5 kcal/mol | Active | Activity [21]: inactive; Activity [22]: inactive; Activity [23]: Active
Oc1ccc(/C=C/c2cc(O)cc(O)c2)cc1 | -1.7 kcal/mol | Dose-dependent effect | -1.8 kcal/mol | Active | Activity [18]: Active; Activity [19]: inactive; Activity [20]: inactive
CCCCCCCCO | -0.4 kcal/mol | Dose-dependent effect | -0.3 kcal/mol | Active | Activity [24]: inactive; Activity [25]: Active; Activity [26]: inactive
